Measurements taken from ChEMBL document CHEMBL4699636, “Novel 2,7-Diazaspiro[4,4]nonane Derivatives to Inhibit Mouse and Human Osteoclast Activities and Prevent Bone Loss in Ovariectomized Mice without Affecting Bone Formation” (J Med Chem, 2020).
The source made the active and inactive calls. The calls are words filed in the database; no cut-off is given here.

Experiments:
[1] = target: Triple functional domain protein (Homo sapiens) (UniProt O75962); assay: Inhibition of C-terminal 6-histidine tagged human TRIOGEF1 (R1232 to T1550 residues) expressed in Escherichia coli assessed as reduction in nucleotide exchange efficiency at 20 to 60 uM by N-methylanthraniloyl-GDP fluorescence based nucleotide exchange assay; conditions: dose microM 20-60
Summary of the method: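 Mant-GDP-loaded His-tagged human RAC1 at 2.0 µM with 100 nM DOCK5 (residues 1212-1642) or TRIOGEF1 (R1232-T1550), both E. coli-expressed. Buffer: 50 mM Tris pH 8, 300 mM NaCl, 2 mM MgCl2, 1 mM DTT, 1% DMSO, 25 °C. Reaction started with 100 µM GTP. Fluorescence decay read at ex 360/em 440 nm, kobs by single-exponential fit, compound at 0, 20 or 60 µM, duplicates, as % of activity.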

[2] = tested on: Osteoclast (Homo sapiens); assay: Inhibition of resorption activity of human peripheral blood cell-derived osteoclasts at 1-20 uM incubated for 48 hrs by Kossa-staining based assay; conditions: dose microM 1-20, time 48.0 hrs
[3] = tested on: Mus musculus; assay: Antiosteoporotic activity in C57BL6/J mouse model of OVX-induced bone loss assessed as trabecular thickness level in femoral metaphysis at 20 mg/kg, ip QD for 4 weeks by histomorphometry (39.96 +/- 5.42 um); format: functional
Summary of the method: (§1)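 OVX mice, 12 weeks old, ip 20 mg/kg q.d. or b.i.d. for 4 weeks in CMC/Tween 80 vehicle. Distal right femur taken day 28. Static trabecular parameters measured on one 4-µm Masson-Goldner trichrome section, ROI 0.75 mm². n=10 per group, 9 in OVX+vehicle.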

[4] = tested on: Mus musculus; assay: Antiosteoporotic activity in C57BL6/J mouse model of OVX-induced bone loss assessed as trabecular thickness level in femoral metaphysis at 20 mg/kg, ip BID for 4 weeks by histomorphometry (39.96 +/- 5.42 um); format: functional; summary of the method: as §1
[5] = tested on: Mus musculus; assay: Antiosteoporotic activity in C57BL6/J mouse model of OVX-induced bone loss assessed as serum CTX-1 level […] at 20 mg/kg, ip QD for 4 weeks (165.38 +/- 54.93 %); format: functional
[6] = Toxicity in C57BL6/J mouse model of OVX-induced bone loss assessed as effect on osteoclast numbers per bone perimeter at 20 mg/kg, IP QD for 4 weeks; format: organism-based; conditions: in vivo, 672 h; summary of the method: as §1
[7] = tested on: Mus musculus; assay: Antiosteoporotic activity in C57BL6/J mouse model of OVX-induced bone loss assessed as trabecular separation level in femoral metaphysis at 20 mg/kg, ip QD for 4 weeks by histomorphometry (319.80 +/- 106.52 um); format: functional; summary of the method: as §1
[8] = tested on: Mus musculus; assay: Antiosteoporotic activity in C57BL6/J mouse model of OVX-induced bone loss assessed as serum CTX-1 level […] at 20 mg/kg, ip BID for 4 weeks (165.38 +/- 54.93 %); format: functional
[9] = tested on: Mus musculus; assay: Antiosteoporotic activity in C57BL6/J mouse model of OVX-induced bone loss assessed as trabecular pattern factor level in tibial metaphysis at 20 mg/kg, ip QD for 4 weeks by microCT analysis (17.17 +/- 3.41 […]); format: functional
[10] = Toxicity in C57BL6/J mouse model of OVX-induced bone loss assessed as effect on bone formation by measuring osteoblast surface per trabecular bone surface level in femoral metaphysis at 20 mg/kg, ip QD for 4 weeks by histomorphometry (5.03 +/ 2.92 %); format: organism-based; conditions: in vivo, 672 h; summary of the method: as §1
[11] = tested on: Mus musculus; assay: Antiosteoporotic activity in C57BL6/J mouse model of OVX-induced bone loss assessed as cortical thickness level in tibial diaphysis at 20 mg/kg, ip QD for 4 weeks by microCT analysis (179.27 +/- 7.57 um); format: functional
[12] = Toxicity in C57BL6/J mouse model of OVX-induced bone loss assessed as effect on bone formation by measuring bone formation rate per trabecular bone surface level in femoral metaphysis at 20 mg/kg, ip QD for 4 weeks by histomorphometry ([…]); format: organism-based; conditions: in vivo, 672 h
[13] = tested on: Mus musculus; assay: Antiosteoporotic activity in C57BL6/J mouse model of OVX-induced bone loss assessed as trabecular separation level in femoral metaphysis at 20 mg/kg, ip BID for 4 weeks by histomorphometry (319.80 +/- 106.52 um); format: functional; summary of the method: as §1
[14] = tested on: Mus musculus; assay: Antiosteoporotic activity in C57BL6/J mouse model of OVX-induced bone loss assessed as trabecular bone volume per tissue volume level in tibial metaphysis at 20 mg/kg, ip BID for 4 weeks by microCT analysis (17.49 +/- 2.91 %); format: functional
[15] = Toxicity in C57BL6/J mouse model of OVX-induced bone loss assessed as effect on bone formation by measuring mineralizing mineral apposition rate level in femoral metaphysis at 20 mg/kg, ip BID for 4 weeks by histomorphometry (1.62 +/ 0.21 um/d (lcm)); format: organism-based; conditions: in vivo, 672 h
[16] = tested on: Mus musculus; assay: Antiosteoporotic activity in C57BL6/J mouse model of OVX-induced bone loss assessed as trabecular number level in femoral metaphysis at 20 mg/kg, ip BID for 4 weeks by histomorphometry (2.99 +/- 0.80 /mm); format: functional; summary of the method: as §1
[17] = Toxicity in C57BL6/J mouse model of OVX-induced bone loss assessed as effect on bone formation by measuring bone formation rate per trabecular bone surface level in femoral metaphysis at 20 mg/kg, ip BID for 4 weeks by histomorphometry ([…]); format: organism-based; conditions: in vivo, 672 h
[18] = Toxicity in C57BL6/J mouse model of OVX-induced bone loss assessed as effect on bone formation by measuring osteocalcin level at 20 mg/kg, ip QD for 4 weeks (1.62 +/ 0.21 m3/um2/y); format: organism-based; conditions: in vivo, 672 h
[19] = Toxicity in C57BL6/J mouse model of OVX-induced bone loss assessed as effect on bone formation by measuring osteocalcin level at 20 mg/kg, ip BID for 4 weeks […]; format: organism-based; conditions: in vivo, 672 h
[20] = Toxicity in C57BL6/J mouse model of OVX-induced bone loss assessed as effect on bone formation by measuring number of osteoblasts per bone surface level in femoral metaphysis at 20 mg/kg, ip BID for 4 weeks by histomorphometry (4.55 +/ 2.53 /mm); format: organism-based; conditions: in vivo, 672 h; summary of the method: as §1
[21] = Toxicity in C57BL6/J mouse model of OVX-induced bone loss assessed as effect on bone formation by measuring osteoblast surface per trabecular bone surface level in femoral metaphysis at 20 mg/kg, ip BID for 4 weeks by histomorphometry (5.03 +/ 2.92 %); format: organism-based; conditions: in vivo, 672 h; summary of the method: as §1
[22] = Toxicity in C57BL6/J mouse model of OVX-induced bone loss assessed as effect on body weight at 20 mg/kg, IP BID for 4 weeks; format: organism-based; conditions: in vivo, 672 h
Summary of the method: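 Body weight tracked in 12-week-old OVX C57BL6/J mice during 4 weeks of ip 20 mg/kg q.d. or b.i.d. dosing in 0.485% carboxymethylcellulose/3% Tween 80, 10 mL/kg.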

[23] = tested on: Mus musculus; assay: Antiosteoporotic activity in C57BL6/J mouse model of OVX-induced bone loss assessed as structure model index level in tibial metaphysis at 20 mg/kg, ip BID for 4 weeks by microCT analysis (1.92 +/- 0.19); format: functional; conditions: dose […]

- inhibition [1]: inactive
Compound: O=S1(=O)N(c2ccccc2)C[C@H](O)[C@]12CCN(Cc1ccc(Cl)cc1)C2 (racemic)
- inhibition [2]: Active
- Activity [3]: 41.8 µm
- Activity [4]: 47.2 µm
- Activity [5]: 153.3%
- Activity [6]: Non-Toxic
- Activity [7]: 318.42 um
- Activity [8]: 112.71%
- Activity [9]: 13.7 1/mm
- Activity [10]: 3.57%
- Activity [11]: 187.72 um
- Activity [12]: 184.98 um3/um2/yr
- Activity [13]: 251.29 um
- Activity [14]: 25.3%
- Activity [15]: 1.65 micrometer/day
- Activity [16]: 3.51 /millimeter
- Activity [17]: 157.59 um3/um2/yr
- Activity [18]: 96.8%
- Activity [19]: 109.97%
- Activity [20]: 3.63 /millimeter
- Activity [21]: 4.01%
- Activity [22]: Non-Toxic
- Activity_index [23]: 1.48
